Legend:
[1] = test system: human; assay: concentration in expired air after dosing; settings: dosed: methyl tert-butyl ether, 15 mg, oral, male
Method in brief: (§1)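 Data points giving concentration or amount against time came from published in vivo toxicokinetic studies and from two structured collections. PubMed searching, classifier screening and manual review located the studies. Most points were digitised from plot screenshots using WebPlotDigitizer, the rest were copied from tables, and all keep their reported units.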

[2] = test system: Rat; assay: concentration in plasma after dosing; settings: dosed: Potassium Perfluorobutane Sulfonate, 4 mg/kg, oral, Male, Harlan Sprague Dawley
[3] = test system: Rat; assay: concentration in plasma after dosing; settings: 1 h; dosed: Potassium Perfluorobutane Sulfonate; 4 mg/kg; iv; Female; Harlan Sprague-Dawley
[4] = test system: Rat; assay: concentration in plasma after dosing; settings: dosed: Potassium Perfluorobutane Sulfonate, 4 mg/kg, iv, Male, F344
[5] = test system: Rat; assay: concentration in plasma after dosing; settings: 1.5 h; dosed: Potassium Perfluorobutane Sulfonate; 20 mg/kg; oral; Male; Harlan Sprague Dawley
[6] = test system: Rat; assay: concentration in plasma after dosing; settings: dosed: Potassium Perfluorobutane Sulfonate, 4 mg/kg, iv, Male, F344; remark: listed apart in the source
[7] = test system: Rat; assay: concentration in plasma after dosing; settings: dosed: Potassium Perfluorobutane Sulfonate, 4 mg/kg, oral, Male, Harlan Sprague Dawley; remark: listed apart in the source
[8] = test system: Rat; assay: concentration in plasma after dosing; settings: 1 h; dosed: Potassium Perfluorobutane Sulfonate; 4 mg/kg; iv; Female; Harlan Sprague-Dawley; remark: listed apart in the source
[9] = test system: Rat; assay: concentration in plasma after dosing; settings: dosed: Nitrite, 40 mg/kg, oral, Female, F344
[10] = test system: Rat; assay: concentration in plasma after dosing; settings: dosed: Nitrite, 40 mg/kg, oral, Female, F344; remark: listed apart in the source
[11] = test system: Mouse; assay: concentration in plasma after dosing; settings: 2 h; dosed: 2-Hydroxy-4-methoxybenzophenone; 50 mg/kg; iv; Female; B6C3F1
[12] = test system: Mouse; assay: concentration in plasma after dosing; settings: 3 h; dosed: 2-Hydroxy-4-methoxybenzophenone; 50 mg/kg; iv; Female; B6C3F1
[13] = test system: Rat; assay: concentration in plasma after dosing; settings: dosed: 2-Hydroxy-4-methoxybenzophenone, 100 mg/kg, oral, Female, F344
[14] = test system: Mouse; assay: concentration in plasma after dosing; settings: 0.25 h; dosed: 2-Hydroxy-4-methoxybenzophenone; 50 mg/kg; iv; Male; B6C3F1
[15] = test system: Rat; assay: concentration in plasma after dosing; settings: dosed: 2-Hydroxy-4-methoxybenzophenone, 250 mg/kg, oral, Female, F344
[16] = test system: Mouse; assay: concentration in plasma after dosing; settings: 2 h; dosed: 2-Hydroxy-4-methoxybenzophenone; 500 mg/kg; oral; Female; B6C3F1
[17] = test system: monkey; assay: concentration in blood after dosing; negative times count back from the end of exposure; settings: dosed: methanol, 1200 ppm, inhalation, duration: 6 hr, male, Macaca mulatta
Method in brief: as §1

[18] = test system: Rat; assay: concentration in liver after dosing; settings: 1 h; dosed: Fluorotelomer alcohol 8+2; 80 mg/kg; oral; Female; Harlan Sprague Dawley
[19] = test system: Rat; assay: concentration in liver after dosing; settings: 3 h; dosed: Fluorotelomer alcohol 8+2; 80 mg/kg; oral; Female; Harlan Sprague Dawley
[20] = test system: Rat; assay: concentration in brain after dosing; settings: 6 h; dosed: Perfluorooctanoic acid; 12 mg/kg; oral; Male; Harlan Sprague Dawley
[21] = test system: Rat; assay: concentration in plasma after dosing; settings: dosed: Fluorotelomer alcohol 8+2, 12 mg/kg, oral, Male, Harlan Sprague Dawley
[22] = test system: Rat; assay: concentration in kidney after dosing; settings: 6 h; dosed: Fluorotelomer alcohol 8+2; 80 mg/kg; oral; Female; Harlan Sprague Dawley
[23] = test system: Rat; assay: concentration in plasma after dosing; settings: dosed: Fluorotelomer alcohol 8+2, 12 mg/kg, oral, Male, Harlan Sprague Dawley; remark: listed apart in the source
[24] = test system: Rat; assay: concentration in kidney after dosing; settings: 24 h; dosed: Perfluorooctanoic acid; 80 mg/kg; oral; Female; Harlan Sprague Dawley
[25] = test system: Rat; assay: concentration in kidney after dosing; settings: 6 h; dosed: Fluorotelomer alcohol 8+2; 24 mg/kg; oral; Male; Harlan Sprague Dawley
[26] = test system: Rat; assay: concentration in kidney after dosing; settings: 3 h; dosed: Fluorotelomer alcohol 8+2; 80 mg/kg; oral; Female; Harlan Sprague Dawley
[27] = test system: Rat; assay: concentration in plasma after dosing; settings: dosed: 678-39-7, 40 mg/kg, iv, Male, F344
[28] = test system: Rat; assay: concentration in plasma after dosing; settings: dosed: 678-39-7, 12 mg/kg, iv, Male, F344
[29] = test system: Rat; assay: concentration in kidney after dosing; settings: 192 h; dosed: Perfluorooctanoic acid; 12 mg/kg; oral; Male; Harlan Sprague Dawley
[30] = test system: rat; settings: dosed: benzo[a]pyrene, 1 mg/kg, iv, male, Sprague Dawley

CC(C)(C)O [tert-butyl alcohol]
[1]
Settings | concentration in expired air [nM]
0.163 h | 1.334
0.3286 h | 2.062
0.5019 h | 2.062
0.6649 h | 2.197
0.8305 h | 1.982
0.9909 h | 1.774
1.501 h | 1.665
1.995 h | 1.562
2.994 h | 1.49
3.99 h | 1.323
4.991 h | 1.366
5.99 h | 1.242

O=S(=O)([O-])C(F)(F)C(F)(F)C(F)(F)C(F)(F)F.[K+] [Potassium Perfluorobutane Sulfonate]
Settings | concentration in plasma [ng/mL]
[2], 0.25 h | 3580
[2], 6 h | 11600
[4], 0.5 h | 19100
[4], 12 h | 1620
[6], 3 h | 476
[6], 5 min | 29200
[7], 1 h | 13800
[7], 24 h | 245

Settings | concentration in plasma [ng/mL]
[3] | 5120
[5] | 58500
[8] | 3410

O=N[O-] [Nitrite]
concentration in plasma [ng/mL]
Settings | [9] | [10]
1 h | 4300 | 8300
2 h | 1800 | 3600

COc1ccc(C(=O)c2ccccc2)c(O)c1 [2-Hydroxy-4-methoxybenzophenone]
Settings | concentration in plasma [ng/mL]
[11] | 311
[12] | 134
[14] | 7110
[16] | 4310

concentration in plasma [ng/mL]
Settings | [13] | [15]
0.25 h | 100 | 56.9
4 h | 16.3 | 26.2

CO [methanol]
[17]
Settings | concentration in blood [ng/mL]
0.9399 h | 16100
1.959 h | 9030
2.967 h | 4920
4.499 h | 3110
6.031 h | 903

[17], during exposure
Settings | concentration in blood [ng/mL]
-98 s | 26900
-5.593 h | 4820
-5.081 h | 8330
-3.07 h | 21000

O=C(O)C(F)(F)C(F)(F)C(F)(F)C(F)(F)C(F)(F)C(F)(F)C(F)(F)F [Perfluorooctanoic acid]
Settings | concentration in brain [ng/g] | concentration in kidney [ng/g] | concentration in liver [ng/g]
[18] | – | – | 727
[19] | – | – | 2300
[20] | 1290 | – | –
[22] | – | 1730 | –
[24] | – | 12300 | –
[25] | – | 421 | –
[26] | – | 2010 | –
[29] | – | 14100 | –

Settings | concentration in plasma [ng/mL]
[21], 0.5 h | 108
[21], 9 h | 851
[23], 0.5 h | 79.5
[23], 9 h | 793
[27], 0.25 h | 465
[27], 0.5 h | 220000
[27], 6 h | 1540
[27], 24 h | 1640
[28], 1 h | 378
[28], 6 h | 480

c1ccc2c(c1)cc1ccc3cccc4ccc2c1c34 [benzo[a]pyrene]
[30]
Settings | amount in urine after dosing [ng]
2.991 h | 1.11
6.006 h | 1.15
24 h | 1.15
